In ChEMBL document CHEMBL3286357, “Design, synthesis and pharmacological evaluation of novel substituted quinoline-2-carboxamide derivatives as human dihydroorotate dehydrogenase (hDHODH) inhibitors and anticancer agents” (Eur J Med Chem, 2014):

Experiments:
[1] = Retention time of compound by HPLC analysis; assay type: physicochemical
[2] = test system: A-375; assay: Antiproliferative activity against human A375 cells at 0.01 ug/ml for 24 hrs by MTT assay; assay type: functional; details: A-375, 24 h
In short: (§1)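 HEP-3B or A-375 cells were grown in DMEM with 10% FBS, 5% HBSS, penicillin, streptomycin and amphotericin B at 37 C and 5% CO2. Cells were seeded at 2 × 10^4 per well and preincubated for 24 h. They were then exposed to ten 1:3 serial dilutions from a top concentration of 100, made from 2% DMSO stocks. MTT was added for 3 h, formazan was dissolved in DMSO, and A550 was read. Wells were run in triplicate across three independent experiments. IC50 came from dose-response curves.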

[3] = test system: A-375; assay: Antiproliferative activity against human A375 cells at 0.02 ug/ml for 24 hrs by MTT assay; assay type: functional; details: A-375, 24 h; in short: as §1
[4] = test system: A-375; assay: Antiproliferative activity against human A375 cells at 0.05 ug/ml for 24 hrs by MTT assay; assay type: functional; details: A-375, 24 h; in short: as §1
[5] = test system: A-375; assay: Antiproliferative activity against human A375 cells at 0.14 ug/ml for 24 hrs by MTT assay; assay type: functional; details: A-375, 24 h; in short: as §1
[6] = test system: A-375; assay: Antiproliferative activity against human A375 cells at 0.41 ug/ml for 24 hrs by MTT assay; assay type: functional; details: A-375, 24 h; in short: as §1
[7] = test system: A-375; assay: Antiproliferative activity against human A375 cells at 1.23 ug/ml for 24 hrs by MTT assay; assay type: functional; details: A-375, 24 h; in short: as §1
[8] = test system: A-375; assay: Antiproliferative activity against human A375 cells at 3.7 ug/ml for 24 hrs by MTT assay; assay type: functional; details: A-375, 24 h; in short: as §1
[9] = test system: A-375; assay: Antiproliferative activity against human A375 cells at 11.11 ug/ml for 24 hrs by MTT assay; assay type: functional; details: A-375, 24 h; in short: as §1
[10] = test system: A-375; assay: Antiproliferative activity against human A375 cells at 33.33 ug/ml for 24 hrs by MTT assay; assay type: functional; details: A-375, 24 h; in short: as §1
[11] = test system: A-375; assay: Antiproliferative activity against human A375 cells at 100 ug/ml for 24 hrs by MTT assay; assay type: functional; details: A-375, 24 h; in short: as §1
[12] = Antiproliferative activity against human Hep3B cells at 0.01 ug/ml for 24 hrs by MTT assay; assay type: functional, Hep 3B2; in short: as §1
[13] = Antiproliferative activity against human Hep3B cells at 0.02 ug/ml for 24 hrs by MTT assay; assay type: functional, Hep 3B2; in short: as §1
[14] = Antiproliferative activity against human Hep3B cells at 0.05 ug/ml for 24 hrs by MTT assay; assay type: functional, Hep 3B2; in short: as §1
[15] = Antiproliferative activity against human Hep3B cells at 0.14 ug/ml for 24 hrs by MTT assay; assay type: functional, Hep 3B2; in short: as §1
[16] = Antiproliferative activity against human Hep3B cells at 0.41 ug/ml for 24 hrs by MTT assay; assay type: functional, Hep 3B2; in short: as §1
[17] = Antiproliferative activity against human Hep3B cells at 1.23 ug/ml for 24 hrs by MTT assay; assay type: functional, Hep 3B2; in short: as §1
[18] = Antiproliferative activity against human Hep3B cells at 3.7 ug/ml for 24 hrs by MTT assay; assay type: functional, Hep 3B2; in short: as §1
[19] = Antiproliferative activity against human Hep3B cells at 11.11 ug/ml for 24 hrs by MTT assay; assay type: functional, Hep 3B2; in short: as §1
[20] = Antiproliferative activity against human Hep3B cells at 33.33 ug/ml for 24 hrs by MTT assay; assay type: functional, Hep 3B2; in short: as §1
[21] = Antiproliferative activity against human Hep3B cells at 100 ug/ml for 24 hrs by MTT assay; assay type: functional, Hep 3B2; in short: as §1
[22] = test system: A-375 (human melanoma); assay: Antiproliferative activity against human A375 cells for 24 hrs by MTT assay; details: A-375, 24 h
[23] = test system: HEP-3B (human hepatoma); assay: Antiproliferative activity against human Hep3B cells for 24 hrs by MTT assay
[24] = molecular target: Dihydroorotate dehydrogenase (quinone), mitochondrial (Homo sapiens, UniProt Q02127); assay: Inhibition of recombinant human DHODH activity after 20 mins by DCIP dye based colorimetric analysis in presence of 1 mM L-dihydroorotate and 0.1 mM CqD
Chain of Dihydroorotate dehydrogenase (quinone), mitochondrial (Q02127 whole entry): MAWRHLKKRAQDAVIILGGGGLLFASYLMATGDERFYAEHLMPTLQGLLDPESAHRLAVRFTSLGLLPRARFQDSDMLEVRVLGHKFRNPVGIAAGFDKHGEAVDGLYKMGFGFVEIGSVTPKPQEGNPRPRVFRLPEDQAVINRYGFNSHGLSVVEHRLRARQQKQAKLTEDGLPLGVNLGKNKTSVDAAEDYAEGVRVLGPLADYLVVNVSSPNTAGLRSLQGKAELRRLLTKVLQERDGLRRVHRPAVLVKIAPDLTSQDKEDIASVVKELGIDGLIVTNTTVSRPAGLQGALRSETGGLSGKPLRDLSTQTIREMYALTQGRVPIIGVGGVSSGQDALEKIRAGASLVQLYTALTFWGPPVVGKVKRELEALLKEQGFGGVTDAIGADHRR

Compound	Retention_time [1]	inhibition at 0.01 µg/mL [2]	inhibition at 0.02 µg/mL [3]	inhibition at 0.05 µg/mL [4]	inhibition at 0.14 µg/mL [5]	inhibition at 0.41 µg/mL [6]	inhibition at 1.23 µg/mL [7]	inhibition at 3.7 µg/mL [8]	inhibition at 11.11 µg/mL [9]	inhibition at 33.33 µg/mL [10]	inhibition at 100 µg/mL [11]	inhibition at 0.01 µg/mL [12]	inhibition at 0.02 µg/mL [13]	inhibition at 0.05 µg/mL [14]	inhibition at 0.14 µg/mL [15]	inhibition at 0.41 µg/mL [16]	inhibition at 1.23 µg/mL [17]	inhibition at 3.7 µg/mL [18]	inhibition at 11.11 µg/mL [19]	inhibition at 33.33 µg/mL [20]	other results
CCOc1ccc2nc(C(=O)Nc3c(F)cc(-c4cccc(F)c4)cc3F)c(C)c(C(=O)O)c2c1	6.8 min	0.3%	1.02%	1.96%	3.05%	11.2%	26.6%	35.2%	48.3%	51.2%	72.3%	-0.12%	0.05%	0.98%	2.06%	5.34%	17.9%	26.5%	33.2%	38.6%	inhibition at 100 µg/mL [21]: 65.3%; IC50 [22]: 5.8 µM; IC50 [23]: 14.9 µM; IC50 [24]: 2.83 µM
Cc1c(C(=O)Nc2c(F)cc(-c3cccc(F)c3)cc2F)nc2ccc(C(F)(F)F)cc2c1O	7 min	0.16%	1.28%	3.47%	9.37%	16.5%	21.2%	34.3%	46.3%	61.3%	95.2%	-0.33%	0.06%	1.35%	2.65%	9.38%	15.3%	31.2%	36.2%	45.2%	inhibition at 100 µg/mL [21]: 68.4%; IC50 [22]: 29.9 µM; IC50 [23]: 12.6 µM; IC50 [24]: 6.09 µM
Cc1c(C(=O)Nc2c(F)cc(-c3cccc(F)c3)cc2F)nc2ccc(C(F)(F)F)cc2c1C(=O)O	6.8 min	0.12%	0.37%	1.04%	2.56%	7.82%	18.3%	27.8%	45.4%	51%	61.3%	0.2%	1.15%	1.68%	2.13%	6.42%	17.2%	21.3%	31.2%	43.3%	inhibition at 100 µg/mL [21]: 72.3%; IC50 [22]: 7.57 µM; IC50 [23]: 42.8 µM; IC50 [24]: 3.44 µM
CCc1ccc2nc(C(=O)Nc3c(F)cc(-c4cccc(F)c4)cc3F)c(C)c(O)c2c1	6.3 min	-0.35%	-0.12%	0.68%	1.57%	3.56%	12.2%	17.9%	26.4%	28.4%	47.2%	0.74%	2.05%	5.62%	11.2%	16.2%	23.5%	31.2%	46.3%	56.3%	inhibition at 100 µg/mL [21]: 63.2%; IC50 [22]: 15.8 µM; IC50 [23]: 8.13 µM; IC50 [24]: 3.21 µM
COc1ccc2nc(C(=O)Nc3c(F)cc(-c4cccc(F)c4)cc3F)c(C)c(O)c2c1	7.1 min	0.79%	2.13%	6.38%	11.6%	28.7%	36.2%	49.9%	57.2%	64.9%	96.8%	0.105%	0.87%	1.35%	2.68%	4.5%	13.3%	25.2%	29.3%	31.2%	inhibition at 100 µg/mL [21]: 46.2%; IC50 [22]: 5.03 µM; IC50 [23]: 6.98 µM; IC50 [24]: 0.94 µM
Cc1ccc2nc(C(=O)Nc3c(F)cc(-c4cccc(F)c4)cc3F)c(C)c(O)c2c1	8.8 min	0.1%	0.38%	0.96%	1.06%	1.35%	3.04%	16.2%	17.9%	26.5%	56.4%	0.22%	0.98%	1.52%	2.34%	5.25%	11.2%	19.2%	25.5%	37.3%	inhibition at 100 µg/mL [21]: 68.3%; IC50 [22]: > 100 µM; IC50 [23]: 90.5 µM
Cc1c(C(=O)Nc2c(F)cc(-c3cccc(F)c3)cc2F)nc2ccc(OC(F)(F)F)cc2c1C(=O)O	6.9 min	-0.11%	0.95%	1.06%	3.06%	15.2%	24.4%	37.9%	42.4%	53.1%	68.8%	0.45%	1.22%	3.05%	7.28%	15.3%	21.2%	29.8%	37.3%	46.2%	inhibition at 100 µg/mL [21]: 75.3%; IC50 [22]: 4.8 µM; IC50 [23]: 22 µM; IC50 [24]: 1.5 µM
Cc1c(C(=O)Nc2c(F)cc(-c3cccc(F)c3)cc2F)nc2ccc(F)cc2c1C(=O)O	7.2 min	-0.56%	-0.22%	0.37%	1.05%	3.02%	16.3%	24.5%	36.2%	41.3%	64.3%	-0.35%	-0.13%	0.05%	0.65%	1.06%	2.45%	11.2%	26.3%	34.3%	inhibition at 100 µg/mL [21]: 65.2%; IC50 [22]: 14.7 µM; IC50 [23]: 81.9 µM; IC50 [24]: 4.58 µM
COc1ccc2nc(C(=O)Nc3ccc(-c4ccccc4)cc3)c(C)c(O)c2c1	6.4 min	0.13%	0.56%	1.98%	3.05%	7.62%	18.7%	27.2%	36.2%	46.2%	66.9%	0.35%	0.96%	1.23%	3.52%	7.58%	14.2%	23.5%	36.2%	48.4%	inhibition at 100 µg/mL [21]: 79.3%; IC50 [22]: 18.1 µM; IC50 [23]: 50.6 µM; IC50 [24]: 2.28 µM
